In the library only some 4.8% were active in any assay of this set; here they are far more common.
XBP1 UPR activ: activators of adaptive XBP1 UPR arm, primary screen, cell-based, CHO-XBP1 luciferase reporter, luminescence, uHTS. 0.33% of 330,000 active. activation, % at 20 µM. IRE1-XBP1 UPR activation; percent of tunicamycin response, DMSO as zero. AID 463104, 2010;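 active = versus positive control, 20 µM dose yields 30% or more activation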
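Assay system: IRE1-XBP1 luciferase reporter CHO line. Input: 1000 cells/well. Buffer or medium: F12 with 10% serum. Doses: 20 µM, 1% DMSO. Times: overnight seeding at 37 °C, 6 h compound treatment at 37 °C. Technique: Steady-Glo luciferase glow luminescence, 10 min after reagent addition.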
UPR CHOP act: activators of apoptotic CHOP UPR arm, primary screen, cell-based, CHO-CHOP luciferase reporter, luminescence, uHTS | UPR activation; percent of tunicamycin response over DMSO baseline | activation, % at 10 µM | 0.34% of 330,000 active | AID 449763, 2010;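 active = at 10 µM dose, activation of 40% or more, normalized to positive control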
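assay system = CHO CHOP reporter cells | amount = 500 CHO-CHOP cells per well | buffer or medium = F12 with 10% FBS | incubation = 16-18 h cell attachment, then 6 h compound exposure, 37 °C | detection = luminescence read with Steady-Glo | read-out = percent activation relative to tunicamycin control | controls = tunicamycin high control, DMSO low control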
Mdm2 MdmX PPI: inhibitors of human Mdm2-MdmX association, primary screen, cell-based, luminescence, split luciferase, SaOS-2, uHTS; Protein Mdm4 (Homo sapiens) + E3 ubiquitin-protein ligase Mdm2 (Homo sapiens), …; SaOS-2 split-luciferase Mdm2/MdmX complementation; inhibition, % at 8 µM; 3% of 330,000 active;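 active = inhibition of at least 50% at 8 µM in the primary screen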
CSC inhib: cancer stem cell viability inhibitors, primary screen, luminescence; inhibition, % at 7.5 µM; 1.1% of 300,000 active; cancer stem cell-like cells viability; in the data active = inhibition above about 75%; inconclusive = no clear call, values can overlap the other calls; tested in HMLE shEcad cells
SKKanGAS inh: S. pyogenes SKKanGAS growth inhibitors in kanamycin, primary screen, streptokinase expression inhibitor project, SKKanGAS strain, BacTiter-Glo luminescence; 6 h; inhibition, % at 7.5 µM; 1.3% of 300,000 active;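 active = mean replicate score, as percent of positive control median, at least 50; inconclusive = mean below 50 but one replicate at or above 50; inactive = mean and every replicate below 50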;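 note: strain carries kanamycin resistance gene driven by streptokinase promoter and grows in 40 µg/ml kanamycin; loss of luminescence reflects streptokinase promoter inhibition or plain growth inhibition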
Beta apoptosis: inhibitors of cytokine-induced beta cell apoptosis, primary screen, luminescence. INS-1E cytokine-induced death, ATP luminescence, 48 h; percent of positive-control rescue, neutral wells zero. protection from apoptosis, % (concentration not given with the values). 0.8% of 300,000 active. AID 435005, 2010;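 active = Every replicate reaches about 75%, or at least half do and their mean reaches it too, limit read from the data; inconclusive = At least half of replicates reach the limit but their mean does not; inactive = Under half of replicates reach the limit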;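 note: higher means more ATP so stronger rescue from cytokine killing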
Mdm2-MdmX conf: Mdm2-MdmX complex disruptors, retested hits, confirmation, luminescence, single concentration. shares compounds with Mdm2 MdmX PPI. Mdm2-MdmX binding, luminescent assay. inhibition, % at 8 µM. 55% of 10,000 active; in the data active = inhibition above about 40%
Full FLuc ctr: full-length luciferase signal inhibition, confirmation, counter-screen for Mdm2/MdmX interaction inhibitor project, cell-based, single concentration, SaOS-2; shares compounds with Mdm2 MdmX PPI; SaOS-2 full-length luciferase counterscreen, luminescence; 77% of 6,200 active; inhibition, % at 8 µM;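 active = mean inhibition at 8 µM reaching about 37%, which flags the compound as non-specific, limit read from the data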;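 note: p53-null SaOS-2 cells with luciferase driven by a doxycycline-inducible promoter; compound on cells about two nights before reading with doxycycline added after day one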
A number is an active result; – = inactive; ? = inconclusive; · = no result given; + = active, no number.

SMILES	XBP1 UPR activ	UPR CHOP act	Mdm2 MdmX PPI	CSC inhib	SKKanGAS inh	Beta apoptosis	Mdm2-MdmX conf	Full FLuc ctr
CN(C)S(=O)(=O)c1ccc(C(=O)OCC(=O)Nc2ccc3c(c2)OCO3)cc1	–	–	–	·	·	–	·	·
Cc1ccc(C)c(S(=O)(=O)N2CCN(Cc3cc4c(cc3O)OCO4)CC2)c1	–	–	–	·	·	–	·	·
CSc1nc2c(cnn2-c2ccc(C)c(C)c2)c(=O)[nH]1	–	–	53	–	–	·	–	·
CCOc1ccc(CCNC(=O)CCCn2c(=O)c3cccn3c3cccnc32)cc1OCC	–	–	–	–	–	–	·	·
COc1ccc2c(C)nc(Nc3nc(-c4ccccc4)cc(=O)[nH]3)nc2c1	–	–	73.0	107.3	74.3	–	–	·
CCc1cccc(C)c1NC(=O)CN(C)C1=NS(=O)(=O)c2ccccc21	–	–	–	·	·	·	·	·
COc1ccc(-c2cc(C(F)(F)F)c(C#N)c(SCC(=O)Nc3ccccc3C#N)n2)cc1	–	–	53	–	–	–	–	·
CN1CCN(CCCNC(=O)c2ccc(/C=C3\Oc4ccccc4N(Cc4ccccc4F)C3=O)cc2)CC1	–	–	92.4	–	–	–	–	·
Cc1ccc(C)c(N2CCN(CCCNC(=O)Cn3cccc3C(=O)c3ccccc3C)CC2)c1	–	–	90	–	–	–	66	43
CC(=O)NC(c1cc(Cl)c2cccnc2c1O)C1CC1 (stereo not drawn)	–	–	53	110	·	87	49	–
Cc1ccc2c(c1)C1CN(C)CCC1N2Sc1ccccc1[N+](=O)[O-] (stereo not drawn)	–	–	61.1	–	–	–	40.2	62.0
CCOC(=O)c1sc2ncnc(N3CCN(C)CC3)c2c1C	–	–	–	–	–	–	·	·
CCOc1ccc(C(C)=O)cc1COc1cccnc1[N+](=O)[O-]	–	–	58	–	–	–	57	45
O=C(CSCc1cccc(Br)c1)N=Nc1c(O)[nH]c2ccccc12	–	–	–	–	–	–	·	·
COc1ccc(C(c2c(C)n(C)n(-c3ccccc3)c2=O)c2c(C)n(C)n(-c3ccccc3)c2=O)c(OC)c1OC	–	–	–	–	–	–	·	·
CCOC(=O)C1=C(C)N=C2c3ccccc3C(=O)C2C1c1ccc(Cl)cc1 (stereo not drawn)	–	–	51	–	–	–	–	·
CCCc1nc(SCC(=O)N2c3ccccc3CC2C)c2c(C)c(C)sc2n1 (stereo not drawn)	–	–	66	–	–	–	–	·
CC1CN(C(=O)c2cc(Br)c(Br)s2)CC(C)O1 (stereo not drawn)	–	–	–	–	·	–	·	·
C/C(=N/NC(=O)CN(c1ccccc1)S(=O)(=O)c1ccccc1)c1ccccc1O	–	–	72	–	–	109	60	–
O=[N+]([O-])c1ccc(O)c(/C=N/n2cnnc2)c1	–	–	–	·	–	–	·	·
CC1(C)CC2=C(CO1)C(=S)NC(c1ccccc1)N2CC1CCCO1 (stereo not drawn)	–	–	–	–	–	·	·	·
COc1ccc(C(C(=O)NC(C)(C)C)N(C[C@H]2CC[C@@H]([C@@H]3CC[C@H](CO)O3)O2)C(=O)c2ccccc2)cc1 (stereo partly drawn)	–	–	–	·	·	·	·	·
Cc1cc(C)n(-c2ccc(NC(=O)C3CCCCN3C(=O)c3ccoc3)cc2)n1 (stereo not drawn)	–	–	–	–	–	–	·	·
Cc1cc(NO)c(C(C)C)cc1N=O	–	–	60	–	–	–	–	·
Cc1ccc(-n2nc3c(N4CCC(C(=O)NCc5ccccc5C)CC4)nnc(C)c3c2C)cc1	–	–	95.8	–	–	–	–	·
SMILES	XBP1 UPR activ	UPR CHOP act	Mdm2 MdmX PPI	CSC inhib	SKKanGAS inh	Beta apoptosis	Mdm2-MdmX conf	Full FLuc ctr
Cc1nc(SC(C)C(=O)NCC2CCCO2)c2cc(-c3ccccc3)sc2n1 (stereo not drawn)	–	–	97	–	–	–	96	55
O=[S@]1Oc2ccccc2-c2ccccc21	–	–	–	–	–	–	·	·
CCn1c(SCC(=O)Nc2cc3oc4ccccc4c3cc2OC)nnc1-c1cccs1	–	–	51	–	–	–	–	·
CCN1CCN(S(=O)(=O)Cc2ccccc2Cl)CC1	–	–	–	–	–	·	·	·
Cc1cccc(/C(N)=N/OC(=O)N2CCOCC2)c1	–	–	85.9	–	–	–	48.7	105.3
Cc1ccc(NC(=O)O/N=C/c2c(C)nn(C(C)(C)C)c2C)cc1Cl	–	–	80	–	–	–	92	54
NS(=O)(=O)c1ccc(NC(=O)/C=C/c2cn(-c3ccccc3)nc2-c2cccc(Cl)c2)cc1	–	–	50.2	–	–	–	–	·
Cc1ccc(C(=O)O/N=C(\N)c2ccccn2)c(Cl)c1	–	–	95.5	–	–	·	89.3	–
CC(C)C[C@@H]1NC(=O)[C@H](Cc2ccccc2)N(C)C(=O)[C@H](C)NC(=O)c2ccccc2NC(=O)[C@H](Cc2ccc(O)cc2)N(C)C1=O	–	–	74.9	–	–	·	57.1	71.1
CC(C)/C=C(/C(=O)c1ccc(Cl)cc1Cl)n1cncn1	–	–	–	–	–	–	·	·
O=[N+]([O-])c1cccc(C(=NCc2ccccc2)NO)c1	–	–	–	–	–	–	·	·
CCN1C(=O)[C@H]2[C@@H](c3ccc(-c4ccccc4)cc3)N[C@@](Cc3ccccc3)(C(=O)OC)[C@H]2C1=O	–	–	–	–	–	–	·	·
CCCCNc1c(-c2ccc(OC)c(SC3CCCCC3)c2)nc2cc(C)ccn12	–	–	64	92	72	–	–	·
COc1cc(-c2noc(C)c2C(=O)NCCc2c[nH]c3ccccc23)cc(OC)c1OC	–	–	–	–	–	–	·	·
Cc1ccc(-n2nc3c(N4CCC(C(=O)N5CCCCCC5)CC4)nnc(C)c3c2C)cc1	–	–	–	–	–	–	·	·
COc1ccccc1CNC(=O)C1CC2Cn3c(nc4cc(Cl)c(Cl)cc43)C2N1C (stereo not drawn)	–	–	–	–	–	–	·	·
Cc1ccc(-c2cc(C(=O)N/N=C/c3ccccc3O)n[nH]2)o1	–	–	53.3	78.7	–	–	52.9	47.0
O=C(Nc1ccccc1Cc1ccccc1)c1ccccc1NS(=O)(=O)c1ccc(Cl)s1	–	–	93	+	117	–	92	–
